In ChEMBL document CHEMBL4138290, “Highly Oxidized Guaianolide Sesquiterpenoids with Potential Anti-inflammatory Activity from Chrysanthemum indicum” (J Nat Prod, 2018):
pIC50: −log10 of the molar value. Activity calls are given as the source filed them. No cut-off for these calls is given here.

Key:
RAW264.7 [1] = experiment: Antiinflammatory activity in mouse RAW264.7 cells assessed as inhibition of LPS-induced NO production after 18 hrs by Griess assay; assay type: functional, cell-based; details: RAW264.7, 18 h
In short: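 RAW264.7 murine macrophages (DMEM, 10% FBS, pen-strep, 37 °C, 5% CO2) seeded 6 × 10^4 cells/well for 18 h. Compound added with 1 μg/mL LPS for 18 h. Supernatant nitrite read with Griess reagent (10 min, OD 540 nm). Inhibition relative to DMSO-only control. L-NMMA as positive control. IC50 is mean ± SD of three independent experiments.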

RAW264.7 [2] = experiment: Downregulation of iNOS in LPS-induced mouse RAW264.7 cells at 2.5 uM by Western blot analysis; assay type: functional, cell-based
In short: (§1)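 Western blot in RAW264.7 cells treated with compound under LPS (1 μg/mL) stimulation. Cells lysed in 1% RIPA and protein quantified by BCA. SDS-PAGE, PVDF transfer, 5% skim milk block for 2 h at 25 °C, primary antibody 12 h at 4 °C, then secondary at room temperature.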

RAW264.7 [3] = experiment: Cytotoxicity against LPS-induced mouse RAW264.7 cells assessed as reduction in cell viability at 6.25 uM after 18 hrs by MTT assay; assay type: cell-based; details: raw264.7, 18 h
In short: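 RAW264.7 cells were seeded at 5 × 10^3/well for 18 h, then exposed to compound at various concentrations with or without LPS (1.0 μg/mL) for 18 h. MTT (5 mg/mL, 20 μL) added for 4 h. Formazan dissolved in DMSO and read at 570 nm. Viability is relative to the DMSO-only control, set as 100%.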

[4] = target: Transcription factor p65 (Mus musculus) (UniProt Q04207); experiment: Inhibition of LPS-induced NF-kB p65 nuclear translocation in mouse RAW264.7 cells at 1.25 to 5 uM by Western blot analysis; assay type: cell-based; in short: as §1
Sequence of Transcription factor p65 (Mus musculus) (Q04207 whole entry): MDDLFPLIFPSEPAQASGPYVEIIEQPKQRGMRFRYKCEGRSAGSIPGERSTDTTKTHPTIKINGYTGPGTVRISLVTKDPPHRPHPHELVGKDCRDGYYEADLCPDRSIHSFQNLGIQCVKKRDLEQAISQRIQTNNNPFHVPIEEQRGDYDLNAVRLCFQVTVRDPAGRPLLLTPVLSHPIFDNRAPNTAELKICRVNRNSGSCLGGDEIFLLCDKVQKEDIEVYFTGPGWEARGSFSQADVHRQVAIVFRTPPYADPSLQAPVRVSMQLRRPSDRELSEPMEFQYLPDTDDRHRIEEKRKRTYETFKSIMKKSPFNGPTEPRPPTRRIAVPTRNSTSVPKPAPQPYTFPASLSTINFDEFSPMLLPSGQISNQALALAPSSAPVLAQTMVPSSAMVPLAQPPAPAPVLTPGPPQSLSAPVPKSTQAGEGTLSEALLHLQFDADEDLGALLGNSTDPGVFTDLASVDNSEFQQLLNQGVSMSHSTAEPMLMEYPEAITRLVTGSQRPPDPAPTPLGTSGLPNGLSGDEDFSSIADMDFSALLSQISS

RAW264.7 [5] = experiment: Inhibition of JNK phosphorylation in LPS-induced mouse RAW264.7 cells at 1.25 to 5 uM incubated with compound for 1 hr followed by LPS stimulation measured after 4 hrs by Western blot analysis; assay type: cell-based
In short: (§2)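 Western blot of MAPK phosphorylation in RAW264.7 cells. Cells pretreated with or without compound (1.25, 2.5, 5.0 μM) for 1 h, then LPS (0.1 μg/mL) for 4 h. Lysed in 1% RIPA, BCA protein assay, SDS-PAGE, PVDF, milk block 2 h at 25 °C, primary antibody 12 h at 4 °C, then secondary at room temperature.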

RAW264.7 [6] = experiment: Downregulation of total NF-kappaB level in LPS-induced mouse RAW264.7 cells at 1.25 to 5 uM by Western blot analysis; assay type: functional, cell-based; in short: as §1
RAW264.7 [7] = experiment: Inhibition of ERK phosphorylation in LPS-induced mouse RAW264.7 cells at 1.25 to 5 uM incubated with compound for 1 hr followed by LPS stimulation measured after 4 hrs by Western blot analysis; assay type: cell-based; in short: as §2
RAW264.7 [8] = experiment: Downregulation of COX-2 in LPS-induced mouse RAW264.7 cells at 2.5 uM by Western blot analysis; assay type: functional, cell-based; in short: as §1
[9] = target: MAP kinase p38 (Mus musculus) (UniProt P47811+O08911+Q9WUI1+Q9Z1B7); experiment: Inhibition of p38 phosphorylation in LPS-induced mouse RAW264.7 cells at 1.25 to 5 uM incubated with compound for 1 hr followed by LPS stimulation measured after 4 hrs by Western blot analysis; assay type: cell-based; in short: as §2
RAW264.7 [10] = experiment: Inhibition of NF-kappaB in LPS-induced mouse RAW264.7 cells assessed as decrease in STAT3 phosphorylation at 1.25 to 5 uM by Western blot analysis; assay type: cell-based; in short: as §1

| SMILES | pIC50 (RAW264.7 [1]) | also measured |
| --- | --- | --- |
| C=C1C(=O)O[C@H]2[C@H]1CC[C@@](C)(O)[C@]13C=C[C@](C)([C@@H]21)[C@]1(C3)C(=O)O[C@H]2[C@H]1CC[C@@](C)(O)[C@]13O[C@H]1[C@@H](O)[C@@](C)(O)[C@H]23 | < 4.30 |  |
| CNC(=N)NCCC[C@H](N)C(=O)O [TILARGININE] | 4.59 |  |
| C=C1C(=O)O[C@H]2[C@@H]1[C@@H](OC(=O)C=C(C)C)C[C@@](C)(O)[C@@]13C=C[C@@](C)(OO1)[C@H]23 | 5.14 |  |
| C=C1C(=O)O[C@H]2[C@@H]1[C@@H](OC(=O)/C(C)=C/C)C[C@@](C)(O)[C@@]13C=C[C@@](C)(OO1)[C@H]23 | 5.47 |  |
| C=C1C(=O)O[C@H]2[C@H]1C[C@@H](OC(=O)/C(C)=C/C)[C@@](C)(O)[C@@]13O[C@@H]1[C@@H]1O[C@]1(C)[C@H]23 | 5.41 |  |
| C=C1C(=O)O[C@H]2[C@H]1C[C@@H](OC(=O)/C(C)=C\C)[C@@](C)(O)[C@]13O[C@H]1[C@@H](O)[C@@](C)(O)[C@H]23 | 5.15 |  |
| C=C1C(=O)O[C@H]2[C@H]1C[C@@H](OC(=O)/C(C)=C/C)[C@@](C)(O)[C@]13O[C@H]1[C@H]1O[C@@]1(C)[C@H]23 | 5.20 |  |

Further lines, with some results ahead:

| pIC50 (RAW264.7 [1]) | SMILES | also measured |
| --- | --- | --- |
| 4.67 | C=C1C(=O)O[C@H]2[C@H]1CC[C@@](C)(O)[C@]13O[C@H]1[C@@H](O)[C@](C)(O)[C@H]23 |  |
| 5.85 | C=C1C(=O)O[C@H]2[C@H]1C[C@@H](OC(=O)/C(C)=C\C)[C@@](C)(O)[C@@]13O[C@@H]1[C@@H]1O[C@]1(C)[C@H]23 | Activity (RAW264.7 [2]): Active; Activity (RAW264.7 [3]): Non-Toxic; inhibition [4]: Active; inhibition (RAW264.7 [5]): Active; Activity (RAW264.7 [6]): Active; inhibition (RAW264.7 [7]): Active; Activity (RAW264.7 [8]): Active; inhibition [9]: Active; inhibition (RAW264.7 [10]): Active |
| 5.32 | C=C1C(=O)O[C@H]2[C@H]1C[C@@H](OC(=O)C=C(C)C)[C@@](C)(O)[C@@]13O[C@@H]1[C@@H]1O[C@]1(C)[C@H]23 |  |
| 5.40 | C=C1C(=O)O[C@H]2[C@H]1C[C@@H](OC(=O)/C(C)=C\C)[C@@](C)(O)[C@]13O[C@H]1[C@H]1O[C@@]1(C)[C@H]23 |  |
| < 4.30 | C=C1C(=O)O[C@H]2[C@H]1CC[C@@](C)(O)[C@]13C=C[C@](C)([C@@H]21)[C@]1(C3)C(=O)O[C@H]2[C@H]1CC[C@@](C)(O)[C@]13O[C@H]1[C@@H](O)[C@](C)(O)[C@H]23 |  |
| 5.01 | C=C(C)C(=O)O[C@@H]1C[C@H]2C(=C)C(=O)O[C@@H]2[C@H]2[C@](C)(O)[C@@H](Cl)[C@@H]3O[C@@]32[C@]1(C)O |  |
